In ChEMBL document CHEMBL4406881, “Design, synthesis and biological evaluation of benzoylacrylic acid shikonin ester derivatives as irreversible dual inhibitors of tubulin and EGFR” (Bioorg Med Chem, 2019):
The source made the active and inactive calls. The rule behind the calls is not given here.

Key:
[1] = system: A549; experiment: Induction of apoptosis in human A549 cells assessed as late apoptotic cells at 12 uM after 24 hrs by Annexin-V/PI staining based flow cytometry analysis (reference value: 5.69%); type: functional
[2] = system: A549; experiment: Induction of apoptosis in human A549 cells assessed as viable cells at 4 uM after 24 hrs by Annexin-V/PI staining based flow cytometry analysis (reference value: 91.4%); type: functional; settings: A549, 24 h, read-out: Activity
Summary of the method: (§1)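 A549 cells seeded overnight at 37 °C, 5% CO2, then exposed to 0, 2, 4, 8 or 12 µM for 24 h (dose series) or 8 µM for 0, 12, 24, 36 h (time series). Harvested, PBS-washed, stained with Annexin V-FITC and PI in binding buffer 15 min at room temperature in the dark, analysed by flow cytometry; three independent experiments.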

[3] = system: MCF7; experiment: Antiproliferative activity against human MCF7 cells assessed as reduction in cell viability after 24 hrs by MTT assay; type: functional, cell-based; settings: MCF7, 24 h
Summary of the method: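 MTT colorimetric assay. Cells in log phase in medium with 10% FBS were seeded at 10⁴ cells/well and left overnight at 37 °C, 5% CO₂ to reattach. Compounds were added at 0.1, 1, 10 and 100 μM in 10% FBS for 24 h. IC50 reported as mean ± SD of three independent experiments.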

[4] = system: A549; experiment: Induction of apoptosis in human A549 cells assessed as necrotic cells after at 8 uM 24 hrs by Annexin-V/PI staining based flow cytometry analysis (reference value: 1.81%); type: functional; summary of the method: as §1
[5] = system: A549; experiment: Induction of G2/M cell cycle arrest in human A549 cells assessed as increase in CDK1 expression at 2 to 8 uM by immunoblot analysis; type: functional, cell-based
Summary of the method: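 A549 lysates in RIPA buffer with protease inhibitors were run on SDS-PAGE and blotted to PVDF. Membranes were probed overnight at 4 °C with primary antibody at 1:1000, then secondary antibody at 1:3000-1:5000 for 1 h, and detected by ECL. Band intensity was normalised to GAPDH. Results are mean ± S.E.M. from three independent experiments.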

[6] = system: A549; experiment: Induction of apoptosis in human A549 cells assessed as increase in Bax expression at 2 to 8 uM after 24 hrs by Western blot analysis; type: functional, cell-based
Summary of the method: (§2)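 Western blot of A549 cells treated for 24 h. Lysates in RIPA buffer were run on SDS-PAGE and transferred to PVDF. Primary antibody at 1:1000 overnight at 4 °C, secondary antibody at 1:3000-1:5000 for 1 h, ECL detection. Densitometry was normalised to GAPDH; mean ± S.E.M. from three independent experiments.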

[7] = system: A549; experiment: Induction of apoptosis in human A549 cells assessed as early apoptotic cells at 4 uM after 24 hrs by Annexin-V/PI staining based flow cytometry analysis (reference value: 1.15%); type: functional
[8] = system: A549; experiment: Cell cycle arrest in human A549 cells assessed as accumulation at G1 phase at 8 uM after 36 hrs by RNAse A/ PI staining based flow cytometric analysis (reference value: 67.69%); type: functional
Summary of the method: (§3)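 A549 cells at 5.0×10^4 per well were grown 12 h at 37 °C. Treatment was 0, 2, 4 or 8 µM for 24 h, or 8 µM for 0, 12, 24 or 36 h. Cells were fixed in 70% ethanol at −20 °C for at least 12 h, then stained in PBS with 0.1 mg/mL RNase A and 5 µg/mL PI. At least 10,000 events per sample were collected by flow cytometry to give G0/G1, S and G2/M percentages.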

[9] = system: A549; experiment: Cell cycle arrest in human A549 cells assessed as accumulation at S phase at 8 uM after 36 hrs by RNAse A/ PI staining based flow cytometric analysis (reference value: 19.66%); type: functional; summary of the method: as §3
[10] = target: Epidermal growth factor receptor (Homo sapiens, UniProt P00533); experiment: Inhibition of EGFR signalling in human A549 cells assessed as reduction in EGFR phosphorylation after 24 hrs by Western blot analysis; type: cell-based
Epidermal growth factor receptor, sequence (P00533 whole entry): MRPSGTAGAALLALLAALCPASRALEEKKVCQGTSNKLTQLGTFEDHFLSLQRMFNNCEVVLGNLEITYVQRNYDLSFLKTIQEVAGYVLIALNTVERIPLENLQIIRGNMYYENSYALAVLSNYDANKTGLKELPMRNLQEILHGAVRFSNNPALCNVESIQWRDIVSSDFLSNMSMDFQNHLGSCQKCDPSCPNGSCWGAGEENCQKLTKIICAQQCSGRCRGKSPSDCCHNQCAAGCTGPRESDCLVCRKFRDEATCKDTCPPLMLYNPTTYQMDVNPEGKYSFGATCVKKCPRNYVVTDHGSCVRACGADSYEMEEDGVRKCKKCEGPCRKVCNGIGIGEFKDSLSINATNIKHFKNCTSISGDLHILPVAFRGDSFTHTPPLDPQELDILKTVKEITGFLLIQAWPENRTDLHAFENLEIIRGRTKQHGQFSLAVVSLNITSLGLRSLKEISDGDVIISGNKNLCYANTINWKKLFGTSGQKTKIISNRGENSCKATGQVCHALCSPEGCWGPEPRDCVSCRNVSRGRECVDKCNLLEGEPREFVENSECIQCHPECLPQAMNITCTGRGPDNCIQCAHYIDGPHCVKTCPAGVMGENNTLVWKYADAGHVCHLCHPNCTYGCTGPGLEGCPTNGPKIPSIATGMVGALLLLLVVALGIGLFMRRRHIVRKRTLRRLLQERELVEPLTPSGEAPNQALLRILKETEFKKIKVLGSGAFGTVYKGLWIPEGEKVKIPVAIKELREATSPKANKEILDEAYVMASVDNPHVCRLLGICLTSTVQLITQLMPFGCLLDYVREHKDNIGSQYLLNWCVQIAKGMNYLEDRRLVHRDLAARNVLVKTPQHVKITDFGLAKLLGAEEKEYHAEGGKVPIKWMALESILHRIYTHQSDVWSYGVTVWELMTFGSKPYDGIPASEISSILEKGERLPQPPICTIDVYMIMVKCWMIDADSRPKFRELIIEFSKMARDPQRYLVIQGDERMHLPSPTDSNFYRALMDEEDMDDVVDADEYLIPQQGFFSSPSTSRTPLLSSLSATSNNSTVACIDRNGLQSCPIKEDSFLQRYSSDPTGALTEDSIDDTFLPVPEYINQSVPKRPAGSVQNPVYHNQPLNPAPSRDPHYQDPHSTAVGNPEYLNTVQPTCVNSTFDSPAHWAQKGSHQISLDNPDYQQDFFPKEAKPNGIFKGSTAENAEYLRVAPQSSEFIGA
Summary of the method: (§4)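 A549 cells in 6-well plates were lysed in RIPA buffer with protease inhibitors on ice for 30 min and cleared at 4 °C. Protein was quantified by BCA, run on SDS-PAGE and transferred to PVDF. Membranes were blocked with milk, probed with primary antibody (1:1000) overnight at 4 °C, then secondary antibody (1:3000-1:5000) 1 h at RT. Detection by ECL; band densitometry normalised to GAPDH (β-actin also used). Three independent experiments.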

[11] = system: A549; experiment: Induction of apoptosis in human A549 cells assessed as PARP cleavage expression at 2 to 8 uM after 24 hrs by Western blot analysis; type: functional, cell-based; summary of the method: as §2
[12] = system: A549; experiment: Cell cycle arrest in human A549 cells assessed as accumulation at G2/M phase at 8 uM after 12 hrs by RNAse A/ PI staining based flow cytometric analysis (reference value: 12.65%); type: functional; summary of the method: as §3
[13] = system: A549; experiment: Induction of apoptosis in human A549 cells assessed as reduction in caspase-9 expression at 2 to 8 uM after 24 hrs by Western blot analysis; type: functional, cell-based; summary of the method: as §4
[14] = system: A549; experiment: Induction of apoptosis in human A549 cells assessed as caspase-3 cleavage expression at 2 to 8 uM after 24 hrs by Western blot analysis; type: functional, cell-based; summary of the method: as §2
[15] = system: A549; experiment: Induction of apoptosis in human A549 cells assessed as viable cells at 8 uM after 24 hrs by Annexin-V/PI staining based flow cytometry analysis (reference value: 91.4%); type: functional; settings: A549, 24 h, read-out: Activity; summary of the method: as §1
[16] = system: A549; experiment: Induction of apoptosis in human A549 cells assessed as early apoptotic cells at 8 uM after 36 hrs by Annexin-V/PI staining based flow cytometry analysis (reference value: 2.02%); type: functional
[17] = system: A549; experiment: Induction of apoptosis in human A549 cells assessed as viable cells at 8 uM after 12 hrs by Annexin-V/PI staining based flow cytometry analysis (reference value: 88.4%); type: functional; settings: A549, 12 h, read-out: Activity; summary of the method: as §1
[18] = system: A549; experiment: Inhibition of Wnt/beta-catenin signaling pathway in human A549 cells assessed as increase in axin-2 expression by Western blot analysis; type: cell-based; summary of the method: as §4
[19] = system: A549; experiment: Antimigratory activity against human A549 cells measured up to 48 hrs by phase contrast microscopic based wound healing assay; type: functional, cell-based
Summary of the method: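 A549 monolayer seeded at 2×10^5 cells per cm² overnight, incubated 24 h, then scratched with a micropipette tip. The same cell-free area was imaged by phase-contrast microscopy at 0, 24 and 48 h. Wound area was outlined by image analysis to quantify the reduction in cell-free space; n = 3.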

[20] = system: A549; experiment: Induction of apoptosis in human A549 cells incubated for 24 hrs by Annexin-V/PI staining based flow cytometry analysis; type: functional, cell-based; summary of the method: as §1
[21] = system: A549; experiment: Induction of apoptosis in human A549 cells assessed as late apoptotic cells at 2 uM after 24 hrs by Annexin-V/PI staining based flow cytometry analysis (reference value: 5.69%); type: functional

## CC(C)=CC[C@@H](OC(=O)/C=C\C(=O)c1ccc(F)cc1)C1=CC(=O)c2c(O)ccc(O)c2C1=O
[1]
  Activity: 38.1%
[2]
  viability at 4 µM: 71.7%
[3]
  IC50: 8.9 µM
[4]
  Activity: 3.29%
[5]
  Activity: Active
[6]
  Activity: Active
[7]
  Activity: 17.6%
[8]
  Activity: 30.88%
[9]
  Activity: 22.57%
[10]
  inhibition: Dose-dependent effect
[11]
  Activity: Active
[12]
  Activity: 19.4%
[13]
  Activity: Active
[14]
  Activity: Active
[15]
  viability at 8 µM: 30.6%
[16]
  Activity: 43.8%
[17]
  viability at 8 µM: 79%
[18]
  inhibition: Dose-dependent effect
[19]
  inhibition: Dose-dependent effect
[20]
  Activity: Dose-dependent effect
[21]
  Activity: 9.45%
